One assay has as its system HCT-116. The experiment in a line: Antiproliferative activity against human HCT-116 cells assessed as reduction in cell viability incubated for 3 days by cell-titer glo assay. As to conditions: HCT-116, 72 h. It counts as functional, cell-based. Summed up: (§1)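 Cells seeded in 96-well plates (RS4;11 5000 cells/well; HCT-116, Huh7, K562, NB4 2000 cells/well), dosed after 24 h with a range of compound concentrations for 3 days. Viability read by CellTiter-Glo luminescence; IC50 from curve fitting.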

For assay [1], the target named is Ubiquitin carboxyl-terminal hydrolase isozyme L1 (Homo sapiens) (UniProt P09936). The experiment in a line: Inhibition of UCH-L1 (unknown origin) at 20 uM.
A further assay relates to RS4-11. The experiment in a line: Antiproliferative activity against human RS4-11 cells assessed as reduction in cell viability incubated for 3 days by cell-titer glo assay. As to conditions: RS4-11, 72 h. It counts as functional, cell-based. Summed up: as §1
Assay [2] deals with T1, Ubiquitin carboxyl-terminal hydrolase 25 (Homo sapiens) (UniProt Q9UHP3).
T1 sequence (whole entry): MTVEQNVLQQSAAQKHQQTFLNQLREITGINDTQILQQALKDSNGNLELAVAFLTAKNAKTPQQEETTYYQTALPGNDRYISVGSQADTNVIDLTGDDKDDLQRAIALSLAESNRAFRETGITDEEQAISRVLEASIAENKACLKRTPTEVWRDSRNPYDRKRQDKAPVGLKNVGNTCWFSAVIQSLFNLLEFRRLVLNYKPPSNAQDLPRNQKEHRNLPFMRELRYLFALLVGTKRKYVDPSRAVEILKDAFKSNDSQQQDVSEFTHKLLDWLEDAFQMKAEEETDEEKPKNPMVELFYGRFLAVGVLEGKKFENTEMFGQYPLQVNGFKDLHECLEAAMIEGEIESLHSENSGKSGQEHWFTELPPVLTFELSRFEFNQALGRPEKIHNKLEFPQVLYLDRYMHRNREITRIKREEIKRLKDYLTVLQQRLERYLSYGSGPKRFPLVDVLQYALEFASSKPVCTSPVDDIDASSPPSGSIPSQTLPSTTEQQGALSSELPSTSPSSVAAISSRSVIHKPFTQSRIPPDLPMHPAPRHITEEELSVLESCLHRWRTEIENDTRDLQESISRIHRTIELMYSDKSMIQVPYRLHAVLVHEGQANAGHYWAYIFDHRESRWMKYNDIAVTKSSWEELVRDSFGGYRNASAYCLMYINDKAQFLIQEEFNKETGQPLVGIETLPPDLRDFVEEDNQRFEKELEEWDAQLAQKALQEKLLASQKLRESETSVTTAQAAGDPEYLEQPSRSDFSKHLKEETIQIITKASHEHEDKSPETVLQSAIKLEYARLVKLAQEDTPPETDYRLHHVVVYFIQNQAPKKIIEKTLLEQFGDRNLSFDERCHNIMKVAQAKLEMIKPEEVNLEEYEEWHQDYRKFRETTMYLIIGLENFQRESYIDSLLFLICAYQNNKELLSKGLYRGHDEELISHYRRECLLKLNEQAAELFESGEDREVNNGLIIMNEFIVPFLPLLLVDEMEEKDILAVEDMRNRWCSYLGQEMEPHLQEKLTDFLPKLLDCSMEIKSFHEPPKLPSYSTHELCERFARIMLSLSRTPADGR
The experiment in a line: Inhibition of USP25 (unknown origin) at 20 uM.

In a further assay the test system is NB-4. The experiment in a line: Antiproliferative activity against human NB-4 cells assessed as reduction in cell viability incubated for 3 days by cell-titer glo assay. It counts as functional, cell-based. As to conditions: NB-4, 72 h. The procedure, abridged:
as §1

The next assay relates to LNCaP. The experiment in a line: Antiproliferative activity against human LNCaP cells assessed as reduction in cell viability incubated for 6 days by cell-titer glo assay. It counts as functional, cell-based. The note with it: 144 h. The procedure, abridged: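 LNCaP seeded at 2500 cells/well in 96-well plates, treated 24 h later with a range of compound concentrations for 6 days. Viability by CellTiter-Glo; IC50 from curve fitting.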

Assay [3] has as its target Ubiquitin carboxyl-terminal hydrolase 11 (Homo sapiens) (UniProt P51784). The experiment in a line: Inhibition of USP11 (unknown origin) at 20 uM.
Assay [4] deals with T2, Ubiquitin carboxyl-terminal hydrolase 28 (Homo sapiens) (UniProt Q96RU2).
T2 sequence (whole entry): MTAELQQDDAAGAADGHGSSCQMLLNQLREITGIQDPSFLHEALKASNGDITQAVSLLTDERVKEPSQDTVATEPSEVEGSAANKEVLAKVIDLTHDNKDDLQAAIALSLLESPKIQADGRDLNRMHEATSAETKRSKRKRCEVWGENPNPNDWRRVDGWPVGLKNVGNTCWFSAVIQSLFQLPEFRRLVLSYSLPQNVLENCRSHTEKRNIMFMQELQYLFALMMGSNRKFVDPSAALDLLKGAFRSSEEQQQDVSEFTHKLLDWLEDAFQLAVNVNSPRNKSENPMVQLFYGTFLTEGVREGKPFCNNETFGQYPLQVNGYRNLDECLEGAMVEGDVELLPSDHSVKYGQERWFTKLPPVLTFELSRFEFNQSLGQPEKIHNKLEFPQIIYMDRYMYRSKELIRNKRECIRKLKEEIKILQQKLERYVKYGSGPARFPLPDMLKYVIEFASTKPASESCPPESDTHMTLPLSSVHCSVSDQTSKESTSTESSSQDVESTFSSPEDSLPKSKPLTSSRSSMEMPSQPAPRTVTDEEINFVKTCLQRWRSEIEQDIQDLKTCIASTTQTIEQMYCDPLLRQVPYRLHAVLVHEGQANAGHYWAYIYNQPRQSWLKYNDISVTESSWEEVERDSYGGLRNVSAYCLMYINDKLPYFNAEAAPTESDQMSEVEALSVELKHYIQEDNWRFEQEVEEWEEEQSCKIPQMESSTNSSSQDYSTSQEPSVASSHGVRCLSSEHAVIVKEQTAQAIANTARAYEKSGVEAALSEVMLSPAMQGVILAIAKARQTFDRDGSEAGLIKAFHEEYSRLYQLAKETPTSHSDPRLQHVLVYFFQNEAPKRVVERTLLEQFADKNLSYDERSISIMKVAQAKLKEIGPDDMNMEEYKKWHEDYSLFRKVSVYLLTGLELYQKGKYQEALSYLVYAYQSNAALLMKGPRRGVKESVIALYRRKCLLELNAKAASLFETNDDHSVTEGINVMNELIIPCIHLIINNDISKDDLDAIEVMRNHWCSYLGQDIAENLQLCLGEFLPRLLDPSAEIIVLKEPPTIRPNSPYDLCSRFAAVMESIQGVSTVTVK
The experiment in a line: Inhibition of USP28 (unknown origin) at 20 uM.

A further assay deals with Huh-7. The experiment in a line: Antiproliferative activity against human HuH-7 cells assessed as reduction in cell viability incubated for 3 days by cell-titer glo assay. The note with it: Huh-7, 72 h. It counts as functional, cell-based. Summed up: as §1
Assay [5] deals with T3, Ubiquitin carboxyl-terminal hydrolase isozyme L5 (Homo sapiens) (UniProt Q9Y5K5).
T3 sequence (whole entry): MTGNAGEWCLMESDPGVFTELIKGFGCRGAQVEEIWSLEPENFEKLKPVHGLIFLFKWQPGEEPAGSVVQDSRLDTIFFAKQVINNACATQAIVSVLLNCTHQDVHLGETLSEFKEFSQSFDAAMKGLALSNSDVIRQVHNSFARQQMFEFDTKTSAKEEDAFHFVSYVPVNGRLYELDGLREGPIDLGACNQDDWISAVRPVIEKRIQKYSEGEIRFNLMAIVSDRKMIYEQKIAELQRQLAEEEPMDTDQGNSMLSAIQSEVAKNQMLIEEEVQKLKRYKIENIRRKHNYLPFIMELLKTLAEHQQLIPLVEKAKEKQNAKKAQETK
The experiment in a line: Inhibition of UCH-L5 (unknown origin) at 20 uM.

A short description of assay [6]: Antiproliferative activity against human K562 cells assessed as reduction in cell viability incubated for 3 days by cell-titer glo assay. Format: functional, cell-based. As to conditions: K562, 72 h. Summed up:
as §1

In assay [7] the target is T4, Ubiquitin carboxyl-terminal hydrolase 2 (Homo sapiens) (UniProt O75604).
T4 sequence (whole entry): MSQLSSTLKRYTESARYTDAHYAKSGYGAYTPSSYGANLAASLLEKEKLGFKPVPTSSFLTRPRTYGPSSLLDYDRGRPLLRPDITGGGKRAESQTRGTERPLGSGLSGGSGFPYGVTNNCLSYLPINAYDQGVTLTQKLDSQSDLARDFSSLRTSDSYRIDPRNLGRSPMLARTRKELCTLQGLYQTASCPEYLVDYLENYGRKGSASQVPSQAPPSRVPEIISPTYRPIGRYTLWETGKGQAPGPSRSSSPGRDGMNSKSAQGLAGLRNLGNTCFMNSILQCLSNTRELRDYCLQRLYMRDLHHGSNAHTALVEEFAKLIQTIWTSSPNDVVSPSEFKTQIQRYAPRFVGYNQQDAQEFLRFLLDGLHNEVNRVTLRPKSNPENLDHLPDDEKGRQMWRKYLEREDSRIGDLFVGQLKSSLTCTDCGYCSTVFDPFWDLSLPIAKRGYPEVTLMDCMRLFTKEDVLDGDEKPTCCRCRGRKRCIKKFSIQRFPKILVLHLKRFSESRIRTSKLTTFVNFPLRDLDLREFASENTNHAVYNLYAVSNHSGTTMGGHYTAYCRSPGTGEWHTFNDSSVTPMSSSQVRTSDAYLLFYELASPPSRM
The experiment in a line: Inhibition of USP2 (unknown origin) at 20 uM.

The source made the active and inactive calls. The rule behind the calls is not given here.

Ubiquitin carboxyl-terminal hydrolase isozyme L1 (Homo sapiens), sequence (P09936 whole entry, looked up): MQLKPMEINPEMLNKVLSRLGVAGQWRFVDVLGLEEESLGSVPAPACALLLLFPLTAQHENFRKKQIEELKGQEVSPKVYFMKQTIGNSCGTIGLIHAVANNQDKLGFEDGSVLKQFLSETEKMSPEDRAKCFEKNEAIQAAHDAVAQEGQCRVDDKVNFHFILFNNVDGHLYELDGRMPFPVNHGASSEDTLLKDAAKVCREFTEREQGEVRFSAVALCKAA
Ubiquitin carboxyl-terminal hydrolase 11 (Homo sapiens), sequence (P51784 whole entry): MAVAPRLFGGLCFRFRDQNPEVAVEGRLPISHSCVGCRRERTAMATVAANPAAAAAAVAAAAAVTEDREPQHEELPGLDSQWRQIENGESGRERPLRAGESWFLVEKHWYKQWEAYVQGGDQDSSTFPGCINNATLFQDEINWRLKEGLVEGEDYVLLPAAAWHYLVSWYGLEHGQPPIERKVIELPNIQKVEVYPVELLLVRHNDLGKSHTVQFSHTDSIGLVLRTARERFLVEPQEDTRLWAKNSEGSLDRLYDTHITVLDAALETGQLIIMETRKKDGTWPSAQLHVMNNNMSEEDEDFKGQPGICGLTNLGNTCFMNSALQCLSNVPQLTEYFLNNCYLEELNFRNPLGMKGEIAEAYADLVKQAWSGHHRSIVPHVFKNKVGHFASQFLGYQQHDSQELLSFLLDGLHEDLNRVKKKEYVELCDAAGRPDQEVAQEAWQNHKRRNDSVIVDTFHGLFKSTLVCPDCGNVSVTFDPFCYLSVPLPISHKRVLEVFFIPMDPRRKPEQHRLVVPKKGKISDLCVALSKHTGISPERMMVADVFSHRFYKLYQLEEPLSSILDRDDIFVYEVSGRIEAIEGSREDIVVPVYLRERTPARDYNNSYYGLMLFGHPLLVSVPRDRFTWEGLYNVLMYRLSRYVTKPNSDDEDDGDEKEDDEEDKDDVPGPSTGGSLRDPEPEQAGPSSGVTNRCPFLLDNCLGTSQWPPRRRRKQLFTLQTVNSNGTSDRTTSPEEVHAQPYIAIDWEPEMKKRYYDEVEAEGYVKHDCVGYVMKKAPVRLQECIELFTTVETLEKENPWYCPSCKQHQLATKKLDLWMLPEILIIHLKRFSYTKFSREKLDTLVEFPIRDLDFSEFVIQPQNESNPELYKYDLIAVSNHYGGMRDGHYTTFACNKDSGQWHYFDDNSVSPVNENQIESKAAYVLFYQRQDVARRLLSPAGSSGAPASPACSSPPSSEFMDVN

As for `C[C@H](CC(=O)N1CCC(O)(Cn2cnc3c(-c4ccc(CN)cc4)n(C)nc3c2=O)CC1)c1ccccc1`, the half-inhibitory concentration (IC50) in the assay on HCT-116 is over 50 µM; with RS4-11, 0.0069 µM; in the assay on NB-4 it was over 50 µM; in the assay on LNCaP, 0.0201 µM; in the assay with Huh-7, 10.7 µM; in assay [6], 24.1 µM. Besides, the inhibition result in [1], in assay [2], in assay [3], in assay [4], in [5] and in assay [7] was “inactive” in each case.
